Several values for one entry are separate records, joined by “and”; a condition that tells them apart may be missing. Equal entries are not always repeated.
Tested on: U2OS
Test: Multiplex assay against U2OS
Type: toxicity, cell-based
Details: human, number of replicates 2
Summary of the method: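 Values for tubulin, mitochondrial-mass and membrane-permeability phenotypes are per cents of cells with healthy nuclei. These cells were identified by CellPathfinder machine-learning gating of live cells that had been stained at seeding with Hoechst33342, BioTracker Green Microtubule Cytoskeleton Dye, MitoTracker Red and Annexin V Alexa Fluor 680 and imaged on a CQ1 microscope at 37°C and 5% CO2 after compound addition. The gating first set Hoechst high-intensity objects apart from normal cells, then split normal cells into healthy, pyknosed or fragmented nuclei, and pyknosed cells into mitotic or apoptotic.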

[1] = 12 h, 1 µM, compound concentration 1 uM
[2] = 12 h, 10 µM, compound concentration 10 uM
[3] = 24 h, 1 µM, compound concentration 1 uM
[4] = 24 h, 10 µM, compound concentration 10 uM
[5] = 48 h, 1 µM, compound concentration 1 uM
[6] = 48 h, 10 µM, compound concentration 10 uM

## O=C1NC(=O)C(c2ccccc2[N+](=O)[O-])=C1Nc1ccc(O)c(Cl)c1
[1]
  Population Apoptotic (%): 100% and 38%
  Population Fragmented Nuclei (%): 12% and 5%
  Population Healthy Nuclei (%): 80% and 83%
  Population Hoechst High Intensity Objects (%): 0%
  Population Membrane Permeable-Phenotype (%): 0% and 1%
  Population Mitochondria Different-Phenotype (%): 0%
  Population Normal (%): 100%
  Population Pyknosed Nuclei (%): 8% and 10%
  Population Tubulin-Different-Phenotype (%): 85% and 90%
[2]
  Population Apoptotic (%): 80% and 37%
  Population Fragmented Nuclei (%): 9% and 5%
  Population Healthy Nuclei (%): 68% and 83%
  Population Hoechst High Intensity Objects (%): 0% and 3%
  Population Membrane Permeable-Phenotype (%): 6% and 3%
  Population Mitochondria Different-Phenotype (%): 6% and 0%
  Population Normal (%): 100% and 96%
  Population Pyknosed Nuclei (%): 22% and 10%
  Population Tubulin-Different-Phenotype (%): 73% and 92%
  Total Cell Count: 22
[3]
  Population Apoptotic (%): 40% and 37%
  Population Healthy Nuclei (%): 67% and 86%
  Population Hoechst High Intensity Objects (%): 0%
  Population Membrane Permeable-Phenotype (%): 4% and 2%
  Population Mitochondria Different-Phenotype (%): 0%
  Population Mitotic Cells (%): 60% and 62%
  Population Normal (%): 100%
  Population Pyknosed Nuclei (%): 14% and 10%
  Population Tubulin-Different-Phenotype (%): 73% and 92%
[4]
  Population Apoptotic (%): 66% and 31%
  Population Fragmented Nuclei (%): 8% and 5%
  Population Healthy Nuclei (%): 73% and 84%
  Population Hoechst High Intensity Objects (%): 0%
  Population Membrane Permeable-Phenotype (%): 4% and 1%
  Population Mitochondria Different-Phenotype (%): 4% and 0%
  Population Mitotic Cells (%): 33% and 68%
  Population Normal (%): 100% and 99%
  Population Pyknosed Nuclei (%): 17% and 10%
  Population Tubulin-Different-Phenotype (%): 84% and 95%
[5]
  Population Apoptotic (%): 71% and 55%
  Population Fragmented Nuclei (%): 9% and 3%
  Population Healthy Nuclei (%): 80% and 90%
  Population Hoechst High Intensity Objects (%): 0%
  Population Membrane Permeable-Phenotype (%): 1%
  Population Mitochondria Different-Phenotype (%): 0%
  Population Mitotic Cells (%): 28% and 44%
  Population Normal (%): 100%
  Population Pyknosed Nuclei (%): 10% and 5%
  Population Tubulin-Different-Phenotype (%): 86% and 93%
[6]
  Population Apoptotic (%): 22% and 31%
  Population Fragmented Nuclei (%): 5% and 7%
  Population Healthy Nuclei (%): 77% and 85%
  Population Hoechst High Intensity Objects (%): 0% and 2%
  Population Membrane Permeable-Phenotype (%): 2% and 0%
  Population Mitochondria Different-Phenotype (%): 2% and 0%
  Population Mitotic Cells (%): 77% and 68%
  Population Normal (%): 100% and 97%
  Population Pyknosed Nuclei (%): 16% and 7%
  Population Tubulin-Different-Phenotype (%): 92% and 98%

## COc1ccccc1-c1cc(Nc2cccc(CS(N)(=O)=O)c2)ncn1
[1]
  Population Apoptotic (%): 75% and 86%
  Population Fragmented Nuclei (%): 13% and 5%
  Population Healthy Nuclei (%): 75% and 84%
  Population Hoechst High Intensity Objects (%): 0%
  Population Membrane Permeable-Phenotype (%): 7% and 3%
  Population Mitochondria Different-Phenotype (%): 0% and 1%
  Population Mitotic Cells (%): 25% and 13%
  Population Normal (%): 100%
  Population Pyknosed Nuclei (%): 11% and 10%
  Population Tubulin-Different-Phenotype (%): 62% and 80%
[2]
  Population Apoptotic (%): 63% and 66%
  Population Healthy Nuclei (%): 82% and 50%
  Population Hoechst High Intensity Objects (%): 0%
  Population Mitochondria Different-Phenotype (%): 1% and 0%
  Population Mitotic Cells (%): 36% and 33%
  Population Normal (%): 100%
  Population Pyknosed Nuclei (%): 12% and 13%
  Population Tubulin-Different-Phenotype (%): 72% and 34%
[3]
  Population Apoptotic (%): 80% and 86%
  Population Healthy Nuclei (%): 70% and 88%
  Population Hoechst High Intensity Objects (%): 0%
  Population Membrane Permeable-Phenotype (%): 2% and 1%
  Population Mitochondria Different-Phenotype (%): 2% and 0%
  Population Mitotic Cells (%): 20% and 13%
  Population Normal (%): 100%
  Population Pyknosed Nuclei (%): 8% and 7%
  Population Tubulin-Different-Phenotype (%): 51% and 77%
[4]
  Population Apoptotic (%): 80%
  Population Healthy Nuclei (%): 79% and 62%
  Population Hoechst High Intensity Objects (%): 0%
  Population Mitochondria Different-Phenotype (%): 1% and 11%
  Population Mitotic Cells (%): 19% and 20%
  Population Normal (%): 100%
  Population Pyknosed Nuclei (%): 16% and 18%
  Population Tubulin-Different-Phenotype (%): 76% and 50%
[5]
  Population Apoptotic (%): 75% and 83%
  Population Fragmented Nuclei (%): 13% and 4%
  Population Healthy Nuclei (%): 77% and 88%
  Population Hoechst High Intensity Objects (%): 0%
  Population Membrane Permeable-Phenotype (%): 8% and 1%
  Population Mitochondria Different-Phenotype (%): 0%
  Population Mitotic Cells (%): 25% and 16%
  Population Normal (%): 100%
  Population Pyknosed Nuclei (%): 9% and 7%
  Population Tubulin-Different-Phenotype (%): 75% and 78%
[6]
  Population Apoptotic (%): 66% and 77%
  Population Fragmented Nuclei (%): 18% and 7%
  Population Healthy Nuclei (%): 60% and 73%
  Population Hoechst High Intensity Objects (%): 0%
  Population Membrane Permeable-Phenotype (%): 8% and 6%
  Population Mitochondria Different-Phenotype (%): 6% and 3%
  Population Mitotic Cells (%): 33% and 22%
  Population Normal (%): 100%
  Population Pyknosed Nuclei (%): 20% and 18%
  Population Tubulin-Different-Phenotype (%): 55% and 73%

## CC(C)S(=O)(=O)c1ccccc1Nc1nc(N[C@@H]2CCCN(CCCCCCCNC(=O)COc3cccc4c3C(=O)N(C3CCC(=O)NC3=O)C4=O)C2)ncc1Cl (stereo partly specified)
[1]
  Population Apoptotic (%): 82% and 80%
  Population Fragmented Nuclei (%): 14% and 8%
  Population Healthy Nuclei (%): 43% and 61%
  Population Hoechst High Intensity Objects (%): 0% and 1%
  Population Membrane Permeable-Phenotype (%): 5%
  Population Mitochondria Different-Phenotype (%): 5% and 6%
  Population Mitotic Cells (%): 17% and 19%
  Population Normal (%): 100% and 98%
  Population Pyknosed Nuclei (%): 41% and 30%
  Population Tubulin-Different-Phenotype (%): 66% and 62%
[2]
  Population Apoptotic (%): 85% and 81%
  Population Fragmented Nuclei (%): 11% and 7%
  Population Healthy Nuclei (%): 38% and 61%
  Population Hoechst High Intensity Objects (%): 0% and 5%
  Population Membrane Permeable-Phenotype (%): 81% and 57%
  Population Mitochondria Different-Phenotype (%): 62% and 55%
  Population Mitotic Cells (%): 14% and 18%
  Population Normal (%): 100% and 94%
  Population Pyknosed Nuclei (%): 50% and 31%
  Population Tubulin-Different-Phenotype (%): 100% and 96%
[3]
  Population Apoptotic (%): 83% and 87%
  Population Fragmented Nuclei (%): 24% and 14%
  Population Healthy Nuclei (%): 22% and 41%
  Population Hoechst High Intensity Objects (%): 0% and 2%
  Population Membrane Permeable-Phenotype (%): 0% and 5%
  Population Mitochondria Different-Phenotype (%): 0% and 6%
  Population Mitotic Cells (%): 16% and 12%
  Population Normal (%): 100% and 97%
  Population Pyknosed Nuclei (%): 53% and 44%
  Population Tubulin-Different-Phenotype (%): 70% and 87%
[4]
  Population Apoptotic (%): 93% and 89%
  Population Fragmented Nuclei (%): 21% and 10%
  Population Healthy Nuclei (%): 19% and 31%
  Population Hoechst High Intensity Objects (%): 0% and 8%
  Population Membrane Permeable-Phenotype (%): 0% and 25%
  Population Mitotic Cells (%): 6% and 10%
  Population Normal (%): 100% and 91%
  Population Pyknosed Nuclei (%): 59% and 58%
  Population Tubulin-Different-Phenotype (%): 40% and 55%
[5]
  Population Apoptotic (%): 96% and 95%
  Population Healthy Nuclei (%): 22% and 28%
  Population Hoechst High Intensity Objects (%): 2% and 3%
  Population Mitotic Cells (%): 3% and 4%
  Population Normal (%): 97% and 96%
  Population Pyknosed Nuclei (%): 54% and 63%
  Population Tubulin-Different-Phenotype (%): 90% and 85%
[6]
  Population Apoptotic (%): 90% and 97%
  Population Fragmented Nuclei (%): 8% and 22%
  Population Healthy Nuclei (%): 12% and 0%
  Population Hoechst High Intensity Objects (%): 9% and 2%
  Population Mitotic Cells (%): 9% and 2%
  Population Normal (%): 90% and 97%
  Population Pyknosed Nuclei (%): 79% and 77%
